Screens from PubChem.
Phagocyt inh = inhibitors of macrophage phagocytosis, primary screen, imaging, J774A.1 cells, IgG beads; J774A.1 macrophage IgG-bead phagocytosis; inhibition, % at 5 µM; 110,000 tested, 0.07% active; AID 1029, 2008;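 active means inhibition above the mean of the plate negative controls plus 5 SD, cut at about 13% in these data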;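 further: phagocytic index as fraction of beads internalized from green versus red external bead signal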
Yeast growth inh = growth inhibitors of yeast BB579 in restrictive medium, primary screen, yeast lifespan-shortening project, S. cerevisiae. OD615, 48 h. inhibition, % at 10 µM. 140,000 tested, 0.51% active. AID 804, 2007;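 active means inhibition above a set limit, 3 SD over the mean compound inhibition, cut at about 44% in these data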
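Material: Saccharomyces cerevisiae DeaD strain BB579, replicative lifespan model yeast; buffer or medium: CSMM-D restrictive synthetic medium containing dextrose (glucose); compound: 10 µM single dose, DMSO 0.25%; timing: 48 h compound exposure at 30 °C after 4 h preincubation; signal: turbidity as optical density at 615 nm; benchmarks: positive control amphotericin B 10 µg/mL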
Yeast life ext = compounds extending yeast replicative lifespan, primary screen, S. cerevisiae, OD615 | AID 775, 2007 | S. cerevisiae growth with nicotinamide; deaD strain in restrictive glucose medium | inhibition of the nicotinamide effect, % at 10 µM | 130,000 tested, 0.68% active;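 active means inhibition above a set limit, placed 3 SD over the median of all compounds, cut at about 26% in these data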
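Material: Modified budding yeast, DeaD strain | Medium: Restrictive glucose medium | Probe or stimulus: 1.5 mM nicotinamide | Dosing: Single dose 10 µM compound, 0.25% DMSO | Times: 48 h at 30 °C | Technique: OD615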
RAM network inh = inhibitors of the yeast RAM network, primary screen, dse1pr::URA3 reporter, 5-FOA selection; S. cerevisiae dse1pr::URA3 reporter, 5-FOA growth OD615, 2 d; analog-sensitive cbk1-as2 kinase mutant strain; inhibition, % at 50 µM; 190,000 tested, 1.8% active;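 active means inhibition above a set limit, 3 SD over mean compound inhibition, cut at about 8.4% in these data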;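 further: inhibition rescues growth on 5-FOA so higher OD means more RAM inhibition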
Measles CPE = compounds protecting cells from measles virus cytopathic effect, primary screen, measles RdRp inhibitor project, single point, MLSMR library, absorbance. Measles virus-infected cells, CPE protection. protection (pct of control), % at 4 µM. 140,000 tested, 1.5% active. AID 841, 2007; in the data active means protection mostly above about 24%, no sharp cut-off; inactive means mostly below about 26%
RAM 5-FOA = 5-FOA growth of efflux-deficient control yeast, dose response, counter-screen for RAM network inhibitor project, S. cerevisiae, OD615. S. cerevisiae efflux-deficient reporter strain, 5-FOA growth OD615, 2 days. AID 1305, 2008. shares compounds with RAM network inh. max inhibition, %. 1,200 tested, under 10 active; call rule not given here
Numbers stand for hits. Shown are actives, neighbours in structure and some others; about 3.6% of the full set was active somewhere.

What do the screens show for `O=C(NCCc1ccc(Cl)cc1)C1CCC(=O)N1Cc1ccc(F)cc1` (stereo not given)?
Phagocyt inh: inactive; Yeast growth inh: inactive; Yeast life ext: inactive; RAM network inh: inactive; Measles CPE: inactive

How did COc1ccc(Cn2c(C)c(C)c(C#N)c2NC(=O)Nc2ccc(Cl)cc2)cc1 do in these assays?
Phagocyt inh: inactive; Yeast growth inh: inactive; Yeast life ext: inactive; RAM network inh: inactive; Measles CPE: inactive

Results for Cc1ccc(-c2nc3cccnc3s2)cc1NS(=O)(=O)c1ccc2c(c1)OCCO2 ?
Phagocyt inh: inactive; Yeast growth inh: inactive; Yeast life ext: inactive; RAM network inh: 13; Measles CPE: inactive; RAM 5-FOA: inactive

Results for O=C(N/N=C/c1ccccc1)c1ccc(N2CCOCC2)c([N+](=O)[O-])c1 ?
Phagocyt inh: inactive; Yeast growth inh: inactive; Yeast life ext: inactive; RAM network inh: inactive; Measles CPE: 20

How did Cc1ccsc1/C=N/NC(=O)C1CC(=O)N(c2ccccc2)C1 (stereo not given) do in these assays?
Phagocyt inh: inactive; Yeast growth inh: inactive; Yeast life ext: inactive; RAM network inh: inactive; Measles CPE: inactive

What do the screens show for `CCn1c(SCc2ccc(F)cc2)nnc1-c1nn(-c2ccccc2)ccc1=O`?
Yeast growth inh: inactive; Yeast life ext: inactive; RAM network inh: inactive; Measles CPE: 55

Results for O=[N+]([O-])c1ccccc1CNC(Cc1ccccc1)c1ccccc1 (stereo not given) ?
Phagocyt inh: inactive; Yeast growth inh: inactive; Yeast life ext: inactive; RAM network inh: inactive; Measles CPE: inactive

Results for NC(=O)C1=C[C@@H](c2ccc(Br)cc2)C[C@@H](OCCCCO)O1 ?
RAM network inh: inactive

How did CCOc1ccc(/C=C/C(O)=C2/C(=O)N(C)C3(C)CC2c2ccccc2O3)cc1OC (stereo not given) do in these assays?
RAM network inh: 11; RAM 5-FOA: inactive

What do the screens show for `COc1ccc(CCN(Cc2cc3cccc(C)c3n3nnnc23)C(=O)c2ccncc2)cc1OC`?
RAM network inh: inactive

How did NC(=O)COC(=O)c1ccc(-c2ccccc2)cc1 do in these assays?
RAM network inh: inactive

How did CC(=O)n1cc([C@H]2C=C(C(=O)N3CCN(Cc4ccc5c(c4)OCO5)CC3)O[C@@H](OCCCCO)C2)c2ccccc21 do in these assays?
RAM network inh: inactive

How did Cc1ccc(-c2noc(CSc3nnc(CCc4ccccc4)n3-c3ccccc3)n2)cc1 do in these assays?
Phagocyt inh: inactive; Yeast growth inh: inactive; Yeast life ext: inactive; RAM network inh: 13.7; Measles CPE: inactive; RAM 5-FOA: inactive

How did O=C(Cn1c(=S)[nH]c2ncccc2c1=O)NCCc1ccccc1 do in these assays?
RAM network inh: inactive

How did CCc1ccc(C(=O)COC(=O)C(Cc2ccccc2)NC(=O)c2ccc(Cl)cc2)cc1 (stereo not given) do in these assays?
Phagocyt inh: inactive; Yeast growth inh: inactive; Yeast life ext: inactive; RAM network inh: 16.6; Measles CPE: 45.0; RAM 5-FOA: inactive

Results for O=[N+]([O-])c1ccc(C[n+]2cccc3c4ccccc4ccc32)cc1 ?
RAM network inh: inactive

Results for Cc1ccc(-c2c(=O)n(OCc3ccccn3)c3ccccc3[n+]2[O-])cc1 ?
Phagocyt inh: inactive; Yeast growth inh: inactive; Yeast life ext: inactive; RAM network inh: inactive; Measles CPE: inactive

What do the screens show for `COc1ccccc1OCCC(=O)OCC(=O)Nc1ccc(Br)cc1F`?
RAM network inh: inactive

How did Cc1ccc(S(=O)(=O)N2CCC(=O)N(C(COCc3cccc(C)c3)Cc3ccccc3)CC2)cc1 (stereo not given) do in these assays?
Yeast growth inh: inactive; Yeast life ext: inactive; RAM network inh: 14; Measles CPE: inactive; RAM 5-FOA: inactive

What do the screens show for `Cc1ccc(CN(CC(=O)NC2CCCC2)C(=O)CSc2nnc(COc3ccccc3)o2)cc1`?
Yeast growth inh: inactive; RAM network inh: 8.7; Measles CPE: inactive

What do the screens show for `CCCC1=C(C(=O)OCC)C(c2cc(Cl)cc(OC)c2OCc2ccccc2)NC(=O)N1` (stereo not given)?
Yeast growth inh: inactive; Yeast life ext: inactive; RAM network inh: inactive; Measles CPE: inactive

What do the screens show for `Cc1cccc(C(=O)N2CCC(=O)N(C(COCc3cccc(Cl)c3)Cc3ccccc3)CC2)c1` (stereo not given)?
Yeast growth inh: inactive; Yeast life ext: inactive; RAM network inh: inactive; Measles CPE: inactive

What do the screens show for `Cc1oc(-c2ccccc2Cl)nc1CSCC(=O)NC1CCCC1`?
Phagocyt inh: inactive; Yeast growth inh: inactive; Yeast life ext: inactive; RAM network inh: inactive; Measles CPE: inactive

Results for CCOC(=O)c1cnn(-c2nc(-c3ccc(C)cc3)cs2)c1C(F)(F)F ?
Phagocyt inh: inactive; Yeast growth inh: inactive; Yeast life ext: inactive; RAM network inh: 12; Measles CPE: inactive; RAM 5-FOA: inactive

What do the screens show for `Cc1cnn(-c2nc(-c3ccccc3)cc(-c3ccccc3)n2)c1`?
RAM network inh: 14; RAM 5-FOA: inactive

What do the screens show for `CCC(C)[C@@H](CN(N=O)[C@@H](Cc1ccccc1)CN(C)N=O)N(CCc1ccccc1)N=O` (stereo not given in full)?
RAM network inh: 30; RAM 5-FOA: inactive

Results for Cc1ccc(S(=O)(=O)N2CCC(=O)N(C(COCc3ccc(Cl)c(Cl)c3)Cc3ccccc3)CC2)cc1 (stereo not given) ?
Yeast growth inh: inactive; Yeast life ext: inactive; RAM network inh: 12; Measles CPE: inactive; RAM 5-FOA: inactive

Results for CCOC(=O)c1c(C)[nH]c(C)c1C(=O)COC(=O)/C=C/c1ccc(Cl)cc1 ?
Yeast growth inh: inactive; Yeast life ext: inactive; RAM network inh: 12; Measles CPE: inactive; RAM 5-FOA: inactive

Results for COc1cccc(C(=O)NN2c3ccccc3CCc3ccccc32)c1 ?
Phagocyt inh: inactive; Yeast growth inh: inactive; Yeast life ext: inactive; RAM network inh: 12.9; Measles CPE: inactive; RAM 5-FOA: inactive

Results for CCOc1ccc(NC(=S)N2CCC(C(N)=O)CC2)cc1 ?
Phagocyt inh: inactive; Yeast growth inh: inactive; Yeast life ext: inactive; RAM network inh: inactive; Measles CPE: inactive

What do the screens show for `Cc1ccc(OCCn2cc(/C=C(\C#N)C(=O)NCC3CCCO3)c3ccccc32)cc1` (stereo not given)?
Phagocyt inh: inactive; Yeast growth inh: inactive; Yeast life ext: inactive; RAM network inh: 14.0; Measles CPE: inactive; RAM 5-FOA: inactive

Results for O=C(Oc1ccc2c(-c3ccccc3)cc(=O)oc2c1)c1cccs1 ?
Phagocyt inh: inactive; Yeast growth inh: inactive; Yeast life ext: inactive; RAM network inh: inactive; Measles CPE: inactive

How did COc1ccccc1-c1noc(CCC(=O)Nc2cccc(C(F)(F)F)c2)n1 do in these assays?
Yeast growth inh: inactive; Yeast life ext: inactive; RAM network inh: 22.6; Measles CPE: inactive; RAM 5-FOA: inactive

Results for CCOc1cc(/C=N/N=C2/NC(=O)C(CC(=O)O)S2)ccc1OS(=O)(=O)c1ccc(C)cc1 (stereo not given) ?
RAM network inh: 12.3; RAM 5-FOA: inactive
